Values after ≈ are worked out from the molar mass of the structure shown.
Tests used:
Salmonella typhimurium [1] = assay: Antibacterial activity against Salmonella Typhimurium measured at MIC after 18 hrs by halo zone test; format: functional, Salmonella enterica subsp. enterica serovar Typhimurium
Outline: (§1)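 Disk diffusion. Strains subcultured 18 h at 37 °C in BHI, then suspended in saline by McFarland to about 10⁵ CFU/mL. Suspension mixed 1:1 with antibiotic agar at 40 °C and plated. 6.0 mm paper disks loaded with dilutions from a DMSO stock (1 mg per 100 of DMSO). Incubated 18 h at 36 °C. Inhibition zone (mm) measured at the MIC. Amoxicillin and DMSO disks as controls.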

Streptococcus pyogenes [2] = assay: Antibacterial activity against Streptococcus pyogenes after 18 hrs by macro-dilution test; format: functional
Outline: (§2)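 Tube macro-dilution. Compounds in DMSO serially diluted to final […]. 24 h old inoculum added to each tube. Standard inoculum […]. Incubated 18 h at 37 °C. MIC is the lowest concentration with no visible growth, read visually. DMSO negative and amoxicillin positive controls.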

Streptococcus pyogenes [3] = assay: Antibacterial activity against Streptococcus pyogenes measured at MIC after 18 hrs by halo zone test; format: functional; outline: as §1
Escherichia coli [4] = assay: Antibacterial activity against Escherichia coli measured at MIC after 18 hrs by halo zone test; format: functional; outline: as §1
Staphylococcus aureus [5] = assay: Antibacterial activity against Staphylococcus aureus after 18 hrs by macro-dilution test; format: functional; outline: as §2
Escherichia coli [6] = assay: Antibacterial activity against Escherichia coli after 18 hrs by macro-dilution test; format: functional; outline: as §2
Staphylococcus aureus [7] = assay: Antibacterial activity against Staphylococcus aureus measured at MIC after 18 hrs by halo zone test; format: functional; outline: as §1
Salmonella typhimurium [8] = assay: Antibacterial activity against Salmonella Typhimurium after 18 hrs by macro-dilution test; format: functional, Salmonella enterica subsp. enterica serovar Typhimurium; conditions: Salmonella enterica; outline: as §2

Row | MIC (Streptococcus pyogenes [2]) [µg/mL] | MIC (Staphylococcus aureus [5]) [µg/mL] | MIC (Escherichia coli [6]) [µg/mL] | MIC (Salmonella typhimurium [8]) [µg/mL] | Compound | inhibition zone (IZ) (Salmonella typhimurium [1]) [mm] | inhibition zone (IZ) (Streptococcus pyogenes [3]) [mm] | inhibition zone (IZ) (Escherichia coli [4]) [mm] | inhibition zone (IZ) (Staphylococcus aureus [7]) [mm]
1 | 64 (≈ 242 µM) | 128 (≈ 483 µM) | 256 (≈ 967 µM) | 128 (≈ 483 µM) | NC(=S)N/N=C/c1cc2ccccc2nc1Cl | 12.42 | 16.97 | 17.76 | 11.67
2 | 256 (≈ 594 µM) | 256 (≈ 594 µM) | 128 (≈ 297 µM) | 64 (≈ 149 µM) | CC(=O)N1N=C(N(C(C)=O)C2CCCCC2)SC1c1cc2ccccc2nc1Cl (stereo not given) | 14.59 | 17.38 | 15.63 | 14.03
3 | 128 (≈ 341 µM) | 256 (≈ 683 µM) | 256 (≈ 683 µM) | 128 (≈ 341 µM) | S=C(N/N=C/c1cc2ccccc2nc1Cl)NC1CCCCCCC1 | 19.73 | 13.67 | 13.23 | 9.9
4 | 64 (≈ 173 µM) | 32 (≈ 86.7 µM) | 64 (≈ 173 µM) | 32 (≈ 86.7 µM) | Cc1ccccc1NC(=S)N/N=C/c1cc2cccc(C)c2nc1Cl | 13.94 | 18.81 | 15.17 | 14.8
5 | 64 (≈ 166 µM) | 64 (≈ 166 µM) | 32 (≈ 82.9 µM) | 256 (≈ 663 µM) | O=[N+]([O-])c1ccc(NC(=S)N/N=C/c2cc3ccccc3nc2Cl)cc1 | – | 12.25 | 13.27 | 13.46
6 | 128 (≈ 336 µM) | 64 (≈ 168 µM) | 256 (≈ 671 µM) | 256 (≈ 671 µM) | S=C(N/N=C/c1cc2cccc(Cl)c2nc1Cl)NC1CCCCC1 | 15.72 | 13.73 | 15.23 | 17.23
7 | 128 (≈ 259 µM) | 64 (≈ 130 µM) | 64 (≈ 130 µM) | 64 (≈ 130 µM) | CC(=O)N1N=C(N(C(C)=O)C2CCCCCCC2)SC1c1cc2cccc(Cl)c2nc1Cl (stereo not given) | 18.54 | 17.94 | 16.36 | 17.62
8 | 64 (≈ 173 µM) | 32 (≈ 86.7 µM) | 64 (≈ 173 µM) | 32 (≈ 86.7 µM) | Cc1ccc(NC(=S)N/N=C/c2cc3cccc(C)c3nc2Cl)cc1 | 17.18 | 17.65 | 18.67 | 19.24
9 | 64 (≈ 142 µM) | 64 (≈ 142 µM) | 128 (≈ 284 µM) | 128 (≈ 284 µM) | CC(=O)N1N=C(N(C(C)=O)C2CCCC2)SC1c1cc2cccc(Cl)c2nc1Cl (stereo not given) | 15.17 | 14.15 | 18.18 | 18.03
10 | 128 (≈ 459 µM) | 64 (≈ 230 µM) | 256 (≈ 918 µM) | 256 (≈ 918 µM) | Cc1cccc2cc(/C=N/NC(N)=S)c(Cl)nc12 | 18.02 | 17.1 | – | 12.76
11 | 256 (≈ 738 µM) | 256 (≈ 738 µM) | 128 (≈ 369 µM) | 128 (≈ 369 µM) | S=C(N/N=C/c1cc2ccccc2nc1Cl)NC1CCCCC1 | 15.93 | 12.38 | 17.68 | 12.37
12 | 128 (≈ 329 µM) | 256 (≈ 658 µM) | 256 (≈ 658 µM) | 128 (≈ 329 µM) | Cc1cccc2cc(/C=N/NC(=S)NC3CCCCCCC3)c(Cl)nc12 | 22.51 | 14.45 | 16.61 | 15.78
13 | 64 (≈ 164 µM) | 32 (≈ 82.2 µM) | 64 (≈ 164 µM) | 32 (≈ 82.2 µM) | Cc1ccccc1NC(=S)N/N=C/c1cc2cccc(Cl)c2nc1Cl | 10.53 | 10.26 | 13.47 | 18.9
14 | 256 (≈ 625 µM) | 256 (≈ 625 µM) | 128 (≈ 313 µM) | 256 (≈ 625 µM) | S=C(N/N=C/c1cc2cccc(Cl)c2nc1Cl)NC1CCCCCCC1 | 17.54 | 17.54 | 17.62 | –
15 | 64 (≈ 183 µM) | 64 (≈ 183 µM) | 64 (≈ 183 µM) | 64 (≈ 183 µM) | CC(=O)NC1=NN(C(C)=O)C(c2cc3ccccc3nc2Cl)S1 (stereo not given) | 13.42 | 16.97 | 17.76 | 15.67
16 | 64 (≈ 170 µM) | 32 (≈ 84.9 µM) | 64 (≈ 170 µM) | 32 (≈ 84.9 µM) | Fc1ccc(F)c(NC(=S)N/N=C/c2cc3ccccc3nc2Cl)c1 | 11.56 | 14.07 | 10.13 | 16.75
17 | 64 (≈ 135 µM) | 64 (≈ 135 µM) | 64 (≈ 135 µM) | 64 (≈ 135 µM) | CC(=O)N(C1=NN(C(C)=O)C(c2cc3cccc(Cl)c3nc2Cl)S1)c1ccc(C)cc1 (stereo not given) | 16.88 | 17.09 | 18.11 | 15.67
18 | 32 (≈ 80 µM) | 64 (≈ 160 µM) | 32 (≈ 80 µM) | 64 (≈ 160 µM) | Cc1cccc2cc(/C=N/NC(=S)Nc3ccc([N+](=O)[O-])cc3)c(Cl)nc12 | 14.23 | 13.27 | 17.48 | 17.31
19 | 64 (≈ 141 µM) | 64 (≈ 141 µM) | 64 (≈ 141 µM) | 64 (≈ 141 µM) | CC(=O)N(C1=NN(C(C)=O)C(c2cc3cccc(C)c3nc2Cl)S1)c1ccc(C)cc1 (stereo not given) | 17.27 | 18.32 | 18.16 | 18.92
20 | 256 (≈ 738 µM) | 256 (≈ 738 µM) | 256 (≈ 738 µM) | 256 (≈ 738 µM) | Cc1cccc2cc(/C=N/NC(=S)NC3CCCC3)c(Cl)nc12 | 17.44 | 18.71 | 16.97 | 20.04
21 | 32 (≈ 82.2 µM) | 64 (≈ 164 µM) | 64 (≈ 164 µM) | 32 (≈ 82.2 µM) | Cc1ccc(NC(=S)N/N=C/c2cc3cccc(Cl)c3nc2Cl)cc1 | 17.55 | 15.76 | 15.88 | 15.01
22 | 32 (≈ 77.8 µM) | 64 (≈ 156 µM) | 64 (≈ 156 µM) | 64 (≈ 156 µM) | Fc1ccc(F)c(NC(=S)N/N=C/c2cc3cccc(Cl)c3nc2Cl)c1 | 14.92 | 15.92 | 13.75 | 12.15
23 | 64 (≈ 132 µM) | 64 (≈ 132 µM) | 64 (≈ 132 µM) | 64 (≈ 132 µM) | CC(=O)N(C1=NN(C(C)=O)C(c2cc3cccc(C)c3nc2Cl)S1)c1ccc([N+](=O)[O-])cc1 (stereo not given) | 19.16 | 15.27 | 13.03 | 16.54
24 | 128 (≈ 288 µM) | 128 (≈ 288 µM) | 256 (≈ 575 µM) | 256 (≈ 575 µM) | CC(=O)N1N=C(N(C(C)=O)C2CCCCC2)SC1c1cc2cccc(C)c2nc1Cl (stereo not given) | 12.01 | 13.09 | 16.75 | 15.42
25 | 64 (≈ 167 µM) | 64 (≈ 167 µM) | 64 (≈ 167 µM) | 64 (≈ 167 µM) | CC(=O)NC1=NN(C(C)=O)C(c2cc3cccc(Cl)c3nc2Cl)S1 (stereo not given) | 17.27 | 19.91 | 16.72 | 18.13
26 | 256 (≈ 541 µM) | 256 (≈ 541 µM) | 256 (≈ 541 µM) | 128 (≈ 271 µM) | CC(=O)N1N=C(N(C(C)=O)C2CCCCCCC2)SC1c1cc2cccc(C)c2nc1Cl (stereo not given) | 17.84 | 15.45 | 19 | 18.77
27 | 64 (≈ 214 µM) | 64 (≈ 214 µM) | 128 (≈ 428 µM) | 128 (≈ 428 µM) | NC(=S)N/N=C/c1cc2cccc(Cl)c2nc1Cl | 16.66 | 19.58 | 15.8 | 21.13
28 | 64 (≈ 152 µM) | 32 (≈ 76.1 µM) | 256 (≈ 609 µM) | 64 (≈ 152 µM) | O=[N+]([O-])c1ccc(NC(=S)N/N=C/c2cc3cccc(Cl)c3nc2Cl)cc1 | 15.99 | 15.26 | – | 19.7
29 | 64 (≈ 180 µM) | 256 (≈ 721 µM) | 32 (≈ 90.2 µM) | 64 (≈ 180 µM) | Cc1ccccc1NC(=S)N/N=C/c1cc2ccccc2nc1Cl | 14.73 | 16.48 | 18.84 | –

Row | Compound | MIC (Streptococcus pyogenes [2]) [µg/mL] | MIC (Staphylococcus aureus [5]) [µg/mL] | MIC (Escherichia coli [6]) [µg/mL] | MIC (Salmonella typhimurium [8]) [µg/mL] | inhibition zone (IZ) (Salmonella typhimurium [1]) [mm] | inhibition zone (IZ) (Streptococcus pyogenes [3]) [mm] | inhibition zone (IZ) (Escherichia coli [4]) [mm] | inhibition zone (IZ) (Staphylococcus aureus [7]) [mm]
30 | CC1(C)S[C@@H]2[C@H](NC(=O)[C@H](N)c3ccc(O)cc3)C(=O)N2[C@H]1C(=O)O [AMOXICILLIN] | 32 (≈ 87.6 µM) | 32 (≈ 87.6 µM) | 32 (≈ 87.6 µM) | 32 (≈ 87.6 µM) | 21.82 | 19.57 | 22.05 | 20.85
